Results published in ChEMBL document CHEMBL4311965, “Antimicrobial activity of amphipathic α,α-disubstituted β-amino amide derivatives against ESBL - CARBA producing multi-resistant bacteria; effect of halogenation, lipophilicity and cationic character” (Eur J Med Chem, 2019).
≈ marks a conversion by molar mass, not a printed value.

Experiments:
Escherichia coli [1] = assay: Antibacterial activity against Escherichia coli ATCC 25922 cultured in MHB medium assessed as no bacterial growth incubated at 37 degC for 24 hrs by microdilution susceptibility test; format: functional; settings: ATCC 25922, 24 h
Outline: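 Broth microdilution per CLSI M07-A9 with modifications. Inoculum about 2.5–3 x 10⁴ cells/mL in Mueller-Hinton broth, mixed 1:1 with test derivative. DMSO stocks diluted in double-distilled water, final DMSO <1%. Incubation 24 h at 37 °C (20 °C for C. glutamicum). Growth and sterility controls included; oxytetracycline reference.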

HepG2 = assay: Cytotoxicity against human HepG2 cells assessed as reduction in cell viability incubated for 4 hrs by CellTiter 96 Aqueous One Solution Reagent based assay; settings: HepG2, 4 h
Outline: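 HepG2 and MRC-5 cells seeded at 35 000 and 15 000 cells/well respectively, then held overnight at 37 °C, 5% CO₂. Compounds in serum-free MEM Earle's applied for 4 h. MTS reagent (CellTiter 96 AQueous One) added for a further 1 h, absorbance read at 485 nm. Survival expressed relative to medium (negative) and Triton X-100 (positive) controls.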

Staphylococcus aureus [2] = assay: Antibacterial activity against multidrug-resistant Staphylococcus aureus N315 cultured in MHB medium assessed as reduction in bacterial growth incubated for 24 hrs by microdilution susceptibility test; format: functional; settings: N315, 24 h
Outline: (§1)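 Broth microdilution per CLSI M07-A9 (modified). Working solutions made from concentrated DMSO stocks kept at r.t., diluted in double-distilled water, final DMSO <1%. Inoculum 1–1.2 x 10⁶ cells/mL in Mueller-Hinton broth, mixed 1:1 with compound. 37 °C, 24 h, four parallels. Read as OD₆₀₀. Where precipitation left residual OD, the point of major OD decrease was taken as the inhibitory concentration.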

Staphylococcus aureus [3] = assay: Antibacterial activity against multidrug-resistant Staphylococcus aureus NCTC 10442 cultured in MHB medium assessed as reduction in bacterial growth incubated for 24 hrs by microdilution susceptibility test; format: functional; settings: NCTC 10442, 24 h; outline: as §1
Staphylococcus aureus [4] = assay: Antibacterial activity against multidrug-resistant Staphylococcus aureus 85/2082 cultured in MHB medium assessed as reduction in bacterial growth incubated for 24 hrs by microdilution susceptibility test; format: functional; settings: 85/2082, 24 h; outline: as §1
Enterococcus faecium [5] = assay: Antibacterial activity against multidrug-resistant Enterococcus faecium 50901530 cultured in BHIB medium assessed as reduction in bacterial growth incubated for 24 hrs by microdilution susceptibility test; format: functional; settings: Enterococcus faecium, 50901530, 24 h
Outline: (§2)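 Enterococci grown in Brain Heart Infusion broth, otherwise broth microdilution per CLSI M07-A9 (modified). Concentrated DMSO stocks kept at r.t. and diluted in double-distilled water, final DMSO <1%. Inoculum 1–1.2 x 10⁶ cells/mL mixed 1:1 with compound. 37 °C, 24 h, four parallels. OD₆₀₀ read-out, lowest concentration with no growth.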

Enterococcus faecium [6] = assay: Antibacterial activity against multidrug-resistant Enterococcus faecium TUH50-22 cultured in BHIB medium assessed as reduction in bacterial growth incubated for 24 hrs by microdilution susceptibility test; format: functional; settings: TUH50-22, 24 h; outline: as §2
Escherichia coli [7] = assay: Antibacterial activity against multidrug-resistant Escherichia coli 50579417 producing oxcillinase-48 cultured in MHB medium assessed as reduction in bacterial growth incubated for 24 hrs by microdilution susceptibility test; format: functional; settings: Escherichia coli, 50579417, 24 h; outline: as §1
Escherichia coli [8] = assay: Antibacterial activity against multidrug-resistant Escherichia coli 50639799 producing Verona integron encoded metallo beta-lactamse-29 cultured in MHB medium assessed as reduction in bacterial growth incubated for 24 hrs by microdilution susceptibility test; format: functional; settings: Escherichia coli, 50639799, 24 h; outline: as §1
Escherichia coli [9] = assay: Antibacterial activity against multidrug-resistant Escherichia coli 50739822 producing New Delhi metallo-beta-lactamase-1 cultured in MHB medium assessed as reduction in bacterial growth incubated for 24 hrs by microdilution susceptibility test; format: functional; settings: Escherichia coli, 50739822, 24 h; outline: as §1
Pseudomonas aeruginosa [10] = assay: Antibacterial activity against multidrug-resistant Pseudomonas aeruginosa K34-7 producing Verona integron encoded metallo beta-lactamse-2 cultured in MHB medium assessed as reduction in bacterial growth incubated for 24 hrs by microdilution susceptibility test; format: functional; settings: K34-7, 24 h; outline: as §1
Pseudomonas aeruginosa [11] = assay: Antibacterial activity against multidrug-resistant Pseudomonas aeruginosa K34-73 producing Verona integron encoded metallo beta-lactamse-4 cultured in MHB medium assessed as reduction in bacterial growth incubated for 24 hrs by microdilution susceptibility test; format: functional; settings: K34-73, 24 h; outline: as §1
Klebsiella pneumoniae [12] = assay: Antibacterial activity against multidrug-resistant Klebsiella pneumoniae K66-45 producing New Delhi metallo-beta-lactamase-1 cultured in MHB medium assessed as reduction in bacterial growth incubated for 24 hrs by microdilution susceptibility test; format: functional; settings: K66-45, 24 h; outline: as §1
Klebsiella pneumoniae [13] = assay: Antibacterial activity against multidrug-resistant Klebsiella pneumoniae 50625602 producing oxcillinase-245 cultured in MHB medium assessed as reduction in bacterial growth incubated for 24 hrs by microdilution susceptibility test; format: functional; settings: Klebsiella pneumoniae, 50625602, 24 h; outline: as §1
Klebsiella pneumoniae [14] = assay: Antibacterial activity against multidrug-resistant Klebsiella pneumoniae 50667959 producing Verona integron encoded metallo beta-lactamse-1 cultured in MHB medium assessed as reduction in bacterial growth incubated for 24 hrs by microdilution susceptibility test; format: functional; settings: Klebsiella pneumoniae, 50667959, 24 h; outline: as §1
Acinetobacter baumannii [15] = assay: Antibacterial activity against multidrug-resistant Acinetobacter baumannii K47-42 producing oxcillinase-23 cultured in MHB medium assessed as reduction in bacterial growth incubated for 24 hrs by microdilution susceptibility test; format: functional; settings: K47-42, 24 h; outline: as §1
Acinetobacter baumannii [16] = assay: Antibacterial activity against multidrug-resistant Acinetobacter baumannii K63-58 producing oxcillinase-23 cultured in MHB medium assessed as reduction in bacterial growth incubated for 24 hrs by microdilution susceptibility test; format: functional; settings: K63-58, 24 h; outline: as §1
[17] = Drug metabolism in Sprague-Dawley rat liver microsomes assessed as CYP450-mediated 2-[[2-(aminomethyl)-3-(3,5-dibromophenyl)-2-[(3,5-dibromophenyl)methyl]propanoyl]amino]acetic acid formation incubated up to 3 hrs in presence of NADPH regenerating system by RP-HPLC-MS analysis; format: ADME
Outline: (§3)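 Substrate at 1 µL of 100 µM aqueous stock in 100 mM potassium phosphate, pH 7.4, with NADPH regenerating system. Pooled male Sprague–Dawley rat liver microsomes (20 mg/mL stock) added, then incubated at 37 °C. Sampled at 0–180 min and quenched with cold methanol containing propranolol internal standard. Analysed by RP-HPLC–HRMS in positive ESI mode. Metabolites confirmed by HCD MS2. Triplicate incubations.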

[18] = Drug metabolism in Sprague-Dawley rat liver microsomes assessed as CYP450-mediated 4-[2-(aminomethyl)-3-(3,5-dibromophenyl)-2-(4,5-dihydrooxazol-3-ium-2-yl)propyl]-2,6-dibromo-phenol formation incubated up to 3 hrs in presence of NADPH regenerating system by RP-HPLC-MS analysis; format: ADME; outline: as §3
[19] = Aqueous solubility of the compound in DMSO; format: physicochemical
[20] = Drug metabolism in Sprague-Dawley rat liver microsomes assessed as CYP450-mediated deaminated form of N-(2-aminoethyl)-2-(aminomethyl)-3-(4-fluoro-1-naphthyl)-2-[(4-fluoro-1-naphthyl)methyl]propanamide metabolite formation incubated up to 3 hrs in presence of NADPH regenerating system by RP-HPLC-MS analysis; format: ADME; outline: as §3
[21] = Drug metabolism in Sprague-Dawley rat liver microsomes assessed as CYP450-mediated N-(2-aminoethyl)-2-(aminomethyl)-2-[(4-fluoro-5,6-dihydroxy-5,6-dihydronaphthalen-1-yl)methyl]-3-(4-fluoro-1-naphthyl)propanamide formation incubated up to 3 hrs in presence of NADPH regenerating system by RP-HPLC-MS analysis; format: ADME; outline: as §3

Row | Compound | MIC (Escherichia coli [1]) | EC50 (HepG2) | MIC (Staphylococcus aureus [2]) | MIC (Staphylococcus aureus [3]) | MIC (Staphylococcus aureus [4]) | MIC (Enterococcus faecium [5]) | MIC (Enterococcus faecium [6]) | MIC (Escherichia coli [7]) | MIC (Escherichia coli [8]) | MIC (Escherichia coli [9]) | MIC (Pseudomonas aeruginosa [10]) | MIC (Pseudomonas aeruginosa [11]) | MIC (Klebsiella pneumoniae [12]) | MIC (Klebsiella pneumoniae [13]) | MIC (Klebsiella pneumoniae [14]) | MIC (Acinetobacter baumannii [15]) | MIC (Acinetobacter baumannii [16]) | solubility [19] | further results
1 | NCCNC(=O)C(CN)(Cc1cc(Br)cc(Br)c1)Cc1cc(Br)cc(Br)c1 | 4 µg/mL (≈ 6.38 µM) | 13 µg/mL (≈ 20.7 µM) | 8 µg/mL (≈ 12.8 µM) | 8 µg/mL (≈ 12.8 µM) | 8 µg/mL (≈ 12.8 µM) | 8 µg/mL (≈ 12.8 µM) | 8 µg/mL (≈ 12.8 µM) | 8 µg/mL (≈ 12.8 µM) | 16 µg/mL (≈ 25.5 µM) | 8 µg/mL (≈ 12.8 µM) | > 32 µg/mL | 32 µg/mL (≈ 51 µM) | 32 µg/mL (≈ 51 µM) | 8 µg/mL (≈ 12.8 µM) | 16 µg/mL (≈ 25.5 µM) | 16 µg/mL (≈ 25.5 µM) | 32 µg/mL (≈ 51 µM) | Soluble | Drug metabolism [17]: Metabolite_Notdetected; Drug metabolism [18]: Metabolite_Notdetected
2 | NCCNC(=O)C(CN)(Cc1ccc(F)c2ccccc12)Cc1ccc(F)c2ccccc12 | 4 µg/mL (≈ 8.94 µM) | 12 µg/mL (≈ 26.8 µM) | 16 µg/mL (≈ 35.8 µM) | 8 µg/mL (≈ 17.9 µM) | 8 µg/mL (≈ 17.9 µM) | 16 µg/mL (≈ 35.8 µM) | 8 µg/mL (≈ 17.9 µM) | 8 µg/mL (≈ 17.9 µM) | 16 µg/mL (≈ 35.8 µM) | 16 µg/mL (≈ 35.8 µM) | > 32 µg/mL | 32 µg/mL (≈ 71.5 µM) | 8 µg/mL (≈ 17.9 µM) | 8 µg/mL (≈ 17.9 µM) | 8 µg/mL (≈ 17.9 µM) | 16 µg/mL (≈ 35.8 µM) | 16 µg/mL (≈ 35.8 µM) | Soluble | Drug metabolism [20]: Metabolite_Detected; Drug metabolism [21]: Metabolite_Detected
